ChEMBL document CHEMBL3045343, “Nematicidal activity of 2-thiophenecarboxaldehyde and methylisothiocyanate from caper (Capparis spinosa) against Meloidogyne incognita” (J Agric Food Chem, 2012)
In brackets after ≈: the same amount, converted by molar mass.

Tested on: Meloidogyne incognita
Assay: Toxicity against Meloidogyne incognita (root-knot nematode) juveniles J2 at 100 mg/L after 24 hr
Type: functional
Conditions: not given
Summary of the method: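 J2 were immersed in 100 mg/L test solution in multiwell plates containing 25 J2 per well. Plates were held in the dark at 20 °C. Paralysis or death was scored by microscope after 24 h and corrected against the water control.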

Row | Compound | mortality at 100 µg/mL [%]
1 | O=Cc1ccccn1 [2-PYRIDINECARBOXALDEHYDE] | 100
2 | O=Cc1cccs1 [2-THIOPHENENECARBOXALDEHYDE] | 100

Tested on: Meloidogyne incognita
Assay: Nematicidal activity against Meloidogyne incognita (root-knot nematode) juveniles J2 assessed as paralysis after 1 day
Type: functional, organism-based
Conditions: 24 h
Summary of the method: (§1)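 M. incognita (Italian population reared on tomato cv. Roma VF) J2 hatched from egg masses in distilled water at 25 ± 2 °C. Methanol stocks diluted with Tween 20 in water (final methanol ≤1% v/v). Working solution at double strength mixed 1:1 with a suspension of 25 J2 per well. Held covered, dark, 20 °C. Paralysis scored by inverted microscope. Corrected by Schneider-Orelli against water control. EC50 from log-logistic regression. Six replicates; four experiments.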

Row | Compound | EC50 [µg/mL]
3 | N#Cc1ccc(C=O)s1 | > 250
4 | O=Cc1ccc[nH]1 | 392 (≈ 4120 µM)
5 | Cn1cccc1C=O | > 1000
6 | N#Cc1c[nH]c2ccccc12 | 68.9 (≈ 485 µM)
7 | N#Cc1ccc(C#N)s1 [2,5-THIOPHENEDINITRILE] | > 250
8 | O=Cc1ccc(C=O)s1 [2,5-THIOPHENENEDICARBOXALDEHYDE] | 1.13 (≈ 8.06 µM)
9 | O=Cc1ccccn1 [2-PYRIDINECARBOXALDEHYDE] | 3.6 (≈ 33.6 µM)
10 | O=C1CCCN1 [2-PYRROLIDONE] | > 250
11 | N#Cc1cccs1 [2-THIOPHENECARBONITRILE] | > 100
12 | O/N=C/c1cccs1 [2-THIOPHENECARBOXALDEHYDE OXIME] | > 250
13 | O=Cc1cccs1 [2-THIOPHENENECARBOXALDEHYDE] | 14.1 (≈ 126 µM)
14 | O=Cc1c[nH]c2ccccc12 [3-FORMYLINDOLE] | 301 (≈ 2070 µM)
15 | O=C1Nc2ccccc2C1=O [ISATIN] | > 250
16 | CN=C=S [METHYLISOTHIOCYANATE] | 7.86 (≈ 107 µM)
17 | O=Cc1cccnc1 [NICOTINALDEHYDE] | > 10

Tested on: Meloidogyne incognita
Assay: Nematicidal activity against Meloidogyne incognita (root-knot nematode) juveniles J2 assessed as paralysis after 1 hr
Type: functional, organism-based
Conditions: not given
Summary of the method: as §1

Row | Compound | EC50 [µg/mL]
18 | N#Cc1ccc(C=O)s1 | > 250
19 | O=Cc1ccc[nH]1 | > 1000
20 | Cn1cccc1C=O | > 1000
21 | N#Cc1c[nH]c2ccccc12 | > 250
22 | N#Cc1ccc(C#N)s1 [2,5-THIOPHENEDINITRILE] | > 250
23 | O=Cc1ccc(C=O)s1 [2,5-THIOPHENENEDICARBOXALDEHYDE] | 1.2 (≈ 8.56 µM)
24 | O=Cc1ccccn1 [2-PYRIDINECARBOXALDEHYDE] | 25 (≈ 233 µM)
25 | O=C1CCCN1 [2-PYRROLIDONE] | > 250
26 | N#Cc1cccs1 [2-THIOPHENECARBONITRILE] | > 100
27 | O/N=C/c1cccs1 [2-THIOPHENECARBOXALDEHYDE OXIME] | > 250
28 | O=Cc1cccs1 [2-THIOPHENENECARBOXALDEHYDE] | 105 (≈ 936 µM)
29 | O=Cc1c[nH]c2ccccc12 [3-FORMYLINDOLE] | > 250
30 | O=C1Nc2ccccc2C1=O [ISATIN] | > 250
31 | CN=C=S [METHYLISOTHIOCYANATE] | > 10
32 | O=Cc1cccnc1 [NICOTINALDEHYDE] | > 250
